Measurements reported in ChEMBL document CHEMBL4385606, “3,5,7-Substituted Pyrazolo[4,3- d]pyrimidine Inhibitors of Cyclin-Dependent Kinases and Their Evaluation in Lymphoma Models” (J Med Chem, 2019).
Calls of active or inactive are those of the source. No cut-off for these calls is given here.

Legend:
[1] = test system: Mus musculus; assay: Ex vivo antitumor activity against patient derived VFN-M1 cells xenografted NSG mouse assessed as down regulation of MCL1 expression at 10 mg/kg, iv measured after 24 hrs by immunoblotting analysis
[2] = test system: Mus musculus; assay: Ex vivo antitumor activity against human UPF1H cells xenografted NSG mouse assessed as increase in cleaved caspase 7 expression at 5 to 10 mg/kg, iv measured after 24 hrs by immunoblotting analysis; format: functional, organism-based
Summary of the method: (§1)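 Female NSG mice, 8-12 weeks old, implanted s.c. with lymphoma cells. Once tumors were palpable, mice received a single tail-vein i.v. dose (5 or 10 mg/kg) of compound dissolved in PBS. Mice were euthanized 24 h later. Tumors were excised, filtered through 45 µm nylon mesh and lysed, then proteins were analysed by immunoblotting.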

[3] = Antiproliferative activity against human RIVA cells assessed as growth inhibition measured after 72 hrs by calcein AM dye-based fluorescence assay; format: functional, cell-based
Summary of the method: (§2)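 Cells exposed in triplicate to six concentrations for 72 h; calcein AM added for 1 h, live-cell fluorescence read at 485/538 nm (ex/em). GI50 taken from dose-response curves.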

[4] = test system: Mus musculus; assay: Ex vivo antitumor activity against human Mino cells xenografted NSG mouse assessed as down regulation of MCL1 expression at 5 to 10 mg/kg, iv measured after 24 hrs by immunoblotting analysis; format: functional, organism-based
Summary of the method: (§3)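 NSG mice bearing palpable s.c. tumors received a single i.v. dose (5 or 10 mg/kg) and were euthanized after 24 h. Excised tumors were filtered through 45 µm nylon mesh, lysed and run on SDS-PAGE, transferred to nitrocellulose, probed overnight with primary antibodies in PBS with 5% milk and 0.1% Tween 20, then peroxidase secondaries, with chemiluminescent detection.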

[5] = test system: Maver1; assay: Antitumor activity against human Maver1 cells xenografted in NSG mouse assessed as inhibition of tumor growth at 9 mg/kg measured on day 13 by caliper method; format: functional, organism-based
Summary of the method: (§4)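 MAVER-1 cells implanted s.c. in NSG mice. Groups: vehicle n=6, 9 mg/kg n=8, venetoclax 20 mg/kg n=8, combination n=10. Tumors measured daily by caliper in two perpendicular dimensions. Mean volumes ±SD tracked from therapy start (day 1).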

[6] = species: Homo sapiens; assay: Induction of apoptosis in human UPF1H cells assessed as induction of PARP1 cleavage at 12.5 to 100 nM after 24 hrs by immunoblot analysis; format: functional, cell-based
Summary of the method: (§5)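 Lymphoma cell lines were cultured as the providers instruct and exposed to compound at several doses or for several times. Lysates were run on SDS-PAGE and blotted to nitrocellulose. Blots were blocked, incubated overnight with primary antibodies diluted in PBS with 5% milk and 0.1% Tween 20, then with peroxidase-conjugated secondaries, and detected by chemiluminescence on a CCD camera.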

[7] = test system: Mus musculus; assay: Ex vivo antitumor activity against human UPF1H cells xenografted NSG mouse decrease in phosphorylation of Rb at 780 residue at 5 to 10 mg/kg, iv measured after 24 hrs by immunoblotting analysis; format: functional, organism-based
Summary of the method: as §1

[8] = test system: Mus musculus; assay: Ex vivo antitumor activity against Maver1 xenografted NSG mouse assessed as down regulation of MCL-1 expression at 10 mg/kg, iv measured after 24 hrs by immunoblotting analysis; format: functional, organism-based
Summary of the method: as §3

[9] = test system: TMD8; assay: Antiproliferative activity against human TMD8 cells assessed as growth inhibition measured after 72 hrs by calcein AM dye-based fluorescence assay; format: functional, cell-based; conditions: TMD8, 72 h
Summary of the method: as §2

[10] = species: Homo sapiens; assay: Induction of apoptosis in human Mino cells assessed as reduction in MCL1 expression at 12.5 nM after 2 to 24 hrs by immunoblotting analysis; format: functional, cell-based
Summary of the method: as §5

[11] = biological target: Cyclin-dependent kinase 4/cyclin D1 (Homo sapiens, UniProt P11802); assay: Inhibition of recombinant human N-terminal GST-fused CDK4 (S4 to E303 residues)/cyclin D1 (Q4 to I295 residues) expressed in baculovirus infected Sf9 insect cells using RPPTLSPIPHIPR as substrate measured in presence of [gamma-33P]ATP
Summary of the method: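 CDK/cyclin complexes tested in triplicate at minimum; IC50 values reported from those replicate determinations.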

[12] = test system: Maver1; assay: Antitumor activity against human Maver1 cells xenografted in NSG mouse assessed as inhibition of tumor growth at 9 mg/kg measured on day 13 in presence of BCL2 inhibitor venetoclax by caliper method; format: functional, organism-based
Summary of the method: as §4

[13] = biological target: Cyclin-dependent kinase 7 (Homo sapiens) (UniProt P50613); assay: Inhibition of CDK7 in human Mino cells assessed as decrease in phosphorylation of Rb at Ser 780 residue at 12.5 nM by immunoblotting analysis; format: cell-based; conditions: TDE = time-dependent effect
Summary of the method: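 MINO lymphoma cells were treated at 12.5 nM, with time points over 24 h. Lysates were separated by SDS-PAGE and blotted to nitrocellulose. Phospho-RNA polymerase II CTD (Ser2, Ser5) and phospho-Rb (Ser608, Ser780) were probed with primary antibodies overnight and peroxidase-conjugated secondaries. Detection was by chemiluminescence on a CCD camera.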

[14] = test system: Mus musculus; assay: Ex vivo antitumor activity against human UPF1H cells xenografted NSG mouse assessed as down regulation of MCL1 expression at 5 to 10 mg/kg, iv measured after 24 hrs by immunoblotting analysis; format: functional, organism-based
Summary of the method: as §1

[15] = biological target: T1, Serine/threonine-protein kinase Chk2 (Homo sapiens, UniProt O96017); assay: Inhibition of CHK2 (unknown origin) assessed as residual activity at 1 uM relative to control
Summary of the method: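 Single-concentration screen at 1 µM across a panel of 50 protein kinases sampling the human kinome; read-out is residual kinase activity (%).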

[16] = test system: G-361; assay: Antiproliferative activity against human G361 cells assessed as growth inhibition measured after 72 hrs by calcein AM dye-based fluorescence assay; format: functional, cell-based; conditions: G-361, 72 h
Summary of the method: as §2

[17] = Antiproliferative activity against human Mino cells assessed as growth inhibition measured after 72 hrs by calcein AM dye-based fluorescence assay; format: functional, cell-based
Summary of the method: as §2

[18] = test system: Mus musculus; assay: Ex vivo antitumor activity against Maver1 xenografted NSG mouse assessed as induction of PARP1 cleavage at 10 mg/kg, iv measured after 24 hrs by immunoblotting analysis; format: functional, organism-based
Summary of the method: as §3

[19] = test system: Maver1; assay: Induction of apoptosis in human Maver1 cells assessed as reduction in XIAP expression at 1.5 to 12.5 nM after 24 hrs by immunoblot analysis; format: functional, cell-based
Summary of the method: as §5

[20] = test system: Mus musculus; assay: Ex vivo antitumor activity against human Mino cells xenografted NSG mouse assessed as cleavage of PARP1 at 5 to 10 mg/kg, iv measured after 24 hrs by immunoblotting analysis; format: functional, organism-based
Summary of the method: as §3

[21] = test system: Mus musculus; assay: Ex vivo antitumor activity against human Mino cells xenografted NSG mouse assessed as increase in cleaved caspase 9 expression at 5 to 10 mg/kg, iv measured after 24 hrs by immunoblotting analysis; format: functional, organism-based
Summary of the method: as §3

[22] = test system: SUD4; assay: Antiproliferative activity against human SUDHL4 cells assessed as growth inhibition measured after 72 hrs by calcein AM dye-based fluorescence assay; format: functional, cell-based; conditions: SU-DHL-4, 72 h
[23] = test system: Mus musculus; assay: Ex vivo antitumor activity against human Mino cells xenografted NSG mouse assessed as increase in cleaved caspase 7 expression at 5 to 10 mg/kg, iv measured after 24 hrs by immunoblotting analysis; format: functional, organism-based
Summary of the method: as §3

[24] = biological target: T1, Serine/threonine-protein kinase Chk2; assay: Inhibition of CHK2 (unknown origin)
[25] = test system: Maver1; assay: Induction of apoptosis in human Maver1 cells assessed as reduction in MCL1 expression at 1.5 to 12.5 nM after 24 hrs by immunoblot analysis; format: functional, cell-based
Summary of the method: as §5

T1 sequence (O96017 whole entry): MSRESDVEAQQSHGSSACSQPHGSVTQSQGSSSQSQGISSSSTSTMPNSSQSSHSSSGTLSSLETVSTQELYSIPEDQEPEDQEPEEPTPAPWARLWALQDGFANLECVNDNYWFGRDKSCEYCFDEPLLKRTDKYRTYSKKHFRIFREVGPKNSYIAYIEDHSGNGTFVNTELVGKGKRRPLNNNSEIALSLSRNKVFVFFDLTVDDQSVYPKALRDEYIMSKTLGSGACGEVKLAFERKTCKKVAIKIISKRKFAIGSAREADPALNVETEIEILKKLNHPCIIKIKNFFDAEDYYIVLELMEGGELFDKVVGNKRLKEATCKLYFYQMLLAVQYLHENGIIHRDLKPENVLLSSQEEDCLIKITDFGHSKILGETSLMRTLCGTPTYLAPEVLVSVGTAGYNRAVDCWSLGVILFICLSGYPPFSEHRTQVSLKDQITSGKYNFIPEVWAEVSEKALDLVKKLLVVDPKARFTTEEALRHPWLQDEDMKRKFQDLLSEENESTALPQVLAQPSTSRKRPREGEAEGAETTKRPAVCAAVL
Cyclin-dependent kinase 7 (Homo sapiens), sequence (P50613 whole entry): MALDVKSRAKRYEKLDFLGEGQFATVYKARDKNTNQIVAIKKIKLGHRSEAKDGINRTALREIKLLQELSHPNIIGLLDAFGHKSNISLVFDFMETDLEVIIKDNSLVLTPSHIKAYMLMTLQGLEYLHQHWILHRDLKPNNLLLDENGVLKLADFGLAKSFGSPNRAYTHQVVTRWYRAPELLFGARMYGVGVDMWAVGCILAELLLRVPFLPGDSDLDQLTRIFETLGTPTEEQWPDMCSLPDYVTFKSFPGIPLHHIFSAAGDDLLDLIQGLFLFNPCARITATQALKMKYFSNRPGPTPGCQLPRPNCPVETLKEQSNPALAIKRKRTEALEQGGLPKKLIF
Cyclin-dependent kinase 4/cyclin D1, sequence (P11802 whole entry, the tested form may be a part): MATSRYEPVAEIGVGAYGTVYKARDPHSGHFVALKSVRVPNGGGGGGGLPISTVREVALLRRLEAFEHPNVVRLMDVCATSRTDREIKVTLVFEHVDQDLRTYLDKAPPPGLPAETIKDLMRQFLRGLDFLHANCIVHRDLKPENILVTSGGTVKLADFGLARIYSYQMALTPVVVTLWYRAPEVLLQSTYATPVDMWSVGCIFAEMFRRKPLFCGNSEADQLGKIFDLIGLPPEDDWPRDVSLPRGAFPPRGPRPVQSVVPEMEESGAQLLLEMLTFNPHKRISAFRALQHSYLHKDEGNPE
Cyclin-dependent kinase 4/cyclin D1, sequence (P24385 whole entry, further chain, the tested form may be a part): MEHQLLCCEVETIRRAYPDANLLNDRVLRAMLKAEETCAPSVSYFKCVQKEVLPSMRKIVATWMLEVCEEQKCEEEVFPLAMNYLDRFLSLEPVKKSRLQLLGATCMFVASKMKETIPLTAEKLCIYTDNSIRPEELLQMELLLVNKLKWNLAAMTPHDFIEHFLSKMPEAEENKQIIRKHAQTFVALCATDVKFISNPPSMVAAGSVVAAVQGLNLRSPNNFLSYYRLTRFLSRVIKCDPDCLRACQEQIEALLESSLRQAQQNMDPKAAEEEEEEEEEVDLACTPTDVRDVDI

In the case of `CC(C)c1n[nH]c2c(NCc3ccc(-c4ccccn4)cc3)nc(SCCN)nc12`, the Activity [1] is reported as “Active”, the Activity [2] is reported as “Active” and the GI50 [3] is reported as 11 nM. The IC50 [3] was 11 nM, the Activity [4] was “Active” and the TGI [5] was “Active”. For the same compound, the Activity [6] was “Active”, the Activity [7] was “Active” and the Activity [8] was “Active”. The GI50 [9] was 12 nM, the IC50 [9] was 12 nM and the Activity [10] was “Active”. For the same compound, the IC50 [11] was 603 nM, the TGI [12] was “Active” and the inhibition [13] was “Tde”. For the same compound, the Activity [14] was “Active”, the Activity [15] was 18% and the GI50 [16] was 36 nM. The IC50 [16] was 36 nM, the GI50 [17] was 16 nM and the IC50 [17] was 16 nM. The Activity [18] was “Active”, the Activity [19] was “Active” and the Activity [20] was “Active”. The Activity [21] was “Active”, the GI50 [22] was 15 nM and the Activity [23] was “Active”. The IC50 [24] was 525 nM and the Activity [25] was “Active”.
